For orientation: IC50 means the concentration needed to halve the response being measured. High values mean weaker potency in that assay, low ones greater potency in that assay.

*1 amine or outer side, *2 acyl side, *3 side chain or, on linkers, in order; H or OH if unused. Where a SMILES comes first, the peptide text is derived from it. Bridges are numbered along the chain shown (N, C = ends). [ ]: non-standard residue; d: D form. Cys(O)(CH2CO) = O=C([C@H](C[S+]([O-])CC(=O)[*:3])N[*:1])[*:2] A value given as a limit tells only on which side of the number the result lay.

In the test the target is Integrin alpha-IIb/beta-3 (Homo sapiens, UniProt P08514+P05106). The test can be described thus: Inhibition of ADP-induced platelet aggregation in human platelet-rich plasma. Put shortly: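 Human blood drawn into 3.8% sodium citrate (9:1); PRP from 180g spin, 12 min, 22 °C; count adjusted to 3 × 10^8/mL with PPP. PRP preincubated with test sample 5 min at 37 °C in aggregometer, then ADP 17.2 µM final. Inhibition from transmittance change at 5 min versus no-sample maximum; 12-14 concentrations over ~200-fold range; IC50 by four-parameter fit; n ≥ 3.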
Integrin alpha-IIb/beta-3, sequence (P05106 27-788 limits assumed): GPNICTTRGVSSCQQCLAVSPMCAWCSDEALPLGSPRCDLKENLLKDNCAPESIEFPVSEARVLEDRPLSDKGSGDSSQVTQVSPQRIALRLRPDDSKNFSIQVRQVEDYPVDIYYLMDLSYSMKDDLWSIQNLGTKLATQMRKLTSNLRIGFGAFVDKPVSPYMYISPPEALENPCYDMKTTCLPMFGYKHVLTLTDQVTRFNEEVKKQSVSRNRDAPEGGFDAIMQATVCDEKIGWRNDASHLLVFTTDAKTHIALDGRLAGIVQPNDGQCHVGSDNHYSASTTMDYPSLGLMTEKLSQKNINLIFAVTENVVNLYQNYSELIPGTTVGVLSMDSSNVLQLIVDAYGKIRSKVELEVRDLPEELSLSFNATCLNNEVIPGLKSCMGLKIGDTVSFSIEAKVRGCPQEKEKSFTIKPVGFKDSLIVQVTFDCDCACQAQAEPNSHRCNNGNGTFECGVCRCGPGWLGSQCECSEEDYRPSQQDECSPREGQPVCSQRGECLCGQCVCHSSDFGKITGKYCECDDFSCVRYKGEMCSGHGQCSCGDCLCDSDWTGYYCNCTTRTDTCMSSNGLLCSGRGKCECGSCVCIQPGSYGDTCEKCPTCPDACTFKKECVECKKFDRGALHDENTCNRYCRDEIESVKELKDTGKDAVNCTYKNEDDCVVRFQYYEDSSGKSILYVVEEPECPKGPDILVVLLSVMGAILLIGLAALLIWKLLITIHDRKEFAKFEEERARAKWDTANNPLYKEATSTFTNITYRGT
Integrin alpha-IIb/beta-3, sequence (P08514 32-887 limits assumed): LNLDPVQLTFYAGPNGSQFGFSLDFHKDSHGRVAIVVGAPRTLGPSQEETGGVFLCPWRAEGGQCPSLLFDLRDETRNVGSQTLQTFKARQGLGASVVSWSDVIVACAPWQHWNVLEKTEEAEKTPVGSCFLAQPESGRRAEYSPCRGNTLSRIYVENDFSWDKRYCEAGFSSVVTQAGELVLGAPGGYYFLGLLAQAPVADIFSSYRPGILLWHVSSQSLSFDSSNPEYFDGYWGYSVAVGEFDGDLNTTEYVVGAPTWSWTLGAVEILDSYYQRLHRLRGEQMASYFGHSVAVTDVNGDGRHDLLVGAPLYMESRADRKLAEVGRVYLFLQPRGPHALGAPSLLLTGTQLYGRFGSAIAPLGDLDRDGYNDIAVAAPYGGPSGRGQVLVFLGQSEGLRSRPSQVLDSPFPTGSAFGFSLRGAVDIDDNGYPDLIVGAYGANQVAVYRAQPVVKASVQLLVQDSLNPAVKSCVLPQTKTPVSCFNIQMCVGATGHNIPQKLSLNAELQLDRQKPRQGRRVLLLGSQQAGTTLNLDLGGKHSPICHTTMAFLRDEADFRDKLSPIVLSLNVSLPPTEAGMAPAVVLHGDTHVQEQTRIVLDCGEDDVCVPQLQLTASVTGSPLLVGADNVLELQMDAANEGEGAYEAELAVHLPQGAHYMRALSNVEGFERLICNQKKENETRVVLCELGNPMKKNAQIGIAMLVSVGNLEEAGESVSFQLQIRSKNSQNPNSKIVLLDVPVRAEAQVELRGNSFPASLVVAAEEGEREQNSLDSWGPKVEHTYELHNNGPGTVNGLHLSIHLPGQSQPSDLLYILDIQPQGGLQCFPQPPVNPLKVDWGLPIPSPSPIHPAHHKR
Integrin alpha-IIb/beta-3, sequence (P08514 891-1039 limits assumed): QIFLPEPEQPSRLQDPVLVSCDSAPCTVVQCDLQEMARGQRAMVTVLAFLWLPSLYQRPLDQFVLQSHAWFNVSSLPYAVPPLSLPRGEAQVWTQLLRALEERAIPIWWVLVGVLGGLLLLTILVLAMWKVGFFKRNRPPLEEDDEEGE
Turning to `N=C(N)NCCC[C@@H]1NC(=O)[C@H](Cc2ccc(O)cc2)NC(=O)CSC[C@@H](C(=O)O)NC(=O)[C@H](CC(=O)O)NC(=O)CNC1=O` ({CH2CO}-YRGDC-OH; thioether N-5), 150 nM corresponded to half-maximal inhibition (IC50).

Take `N=C(N)NCCC[C@@H]1NC(=O)[C@H](CCC(N)=O)NC(=O)CSC[C@@H](C(=O)O)NC(=O)[C@H](CC(=O)O)NC(=O)CNC1=O`: 680 nM corresponded to half-maximal inhibition (IC50).

`N=C(N)NCCC[C@@H]1NC(=O)[C@@H](Cc2c[nH]c3ccccc23)NC(=O)CSC[C@@H](C(=O)O)NC(=O)[C@H](CC(=O)O)NC(=O)CNC1=O` displayed an IC50 of 4780 nM.

The molecule `CCCC1SC[C@@H](C(=O)O)NC(=O)[C@H](CC(=O)O)NC(=O)CNC(=O)[C@H](CCCNC(=N)N)NC(=O)CNC1=O` (some centres not stated) displayed an IC50 of 1500 nM.

`C[C@@H](O)[C@@H]1NC(=O)C[S+]([O-])C[C@@H](C(=O)O)NC(=O)[C@H](CC(=O)O)NC(=O)CNC(=O)[C@H](CCCN=C(N)N)NC1=O` (some centres not stated) came in with an IC50 of 100 nM.

In turn, `N=C(N)NCCC[C@@H]1NC(=O)[C@H](CCC(=O)O)NC(=O)CSC[C@@H](C(=O)O)NC(=O)[C@H](CC(=O)O)NC(=O)CNC1=O` showed an IC50 of 4600 nM.

Consider `C[C@@H](O)[C@@H]1NC(=O)CSC[C@@H](C(=O)O)NC(=O)[C@H](CC(=O)O)NC(=O)CNC(=O)[C@H](CCCN=C(N)N)NC1=O`, for which the IC50 came out at 240 nM.

With `N=C(N)NCCC[C@@H]1NC(=O)[C@@H](Cc2ccc(O)cc2)NC(=O)C[S+]([O-])C[C@@H](C(=O)O)NC(=O)[C@H](CC(=O)O)NC(=O)CNC1=O` (some centres not stated), half-maximal inhibition (IC50) was put at 120 nM.

For `N=C(N)NCCC[C@@H]1NC(=O)CNC(=O)C(c2ccc3ccccc3c2)SC[C@@H](C(=O)O)NC(=O)[C@H](CC(=O)O)NC(=O)CNC1=O` (some centres not stated), the IC50 came out at 4000 nM.

In turn, `N=C(N)NCCC[C@@H]1NC(=O)[C@H](Cc2ccc(O)cc2)NC(=O)C[S+]([O-])C[C@@H](C(=O)O)NC(=O)[C@H](CC(=O)O)NC(=O)CNC1=O` (some centres not stated) yielded an IC50 of 450 nM.

Consider `N=C(N)NCCC[C@@H]1NC(=O)CNC(=O)C(c2cccc3ccccc23)SC[C@@H](C(=O)O)NC(=O)[C@H](CC(=O)O)NC(=O)CNC1=O` (some centres not stated), for which half-maximal inhibition (IC50) was put at 780 nM.

Molecule `CC(C)C[C@@H]1NC(=O)C[S+]([O-])C[C@@H](C(=O)O)NC(=O)[C@H](CC(=O)O)NC(=O)CNC(=O)[C@H](CCCNC(=N)N)NC1=O` (some centres not stated) (LRGD[Cys(O)(CH2CO)]-OH; lactam N-5) came in with an IC50 of 100 nM.

On to `CC[C@@H](C)[C@H]1NC(=O)CSC[C@@H](C(=O)O)NC(=O)[C@H](CC(=O)O)NC(=O)CNC(=O)[C@H](CCCN=C(N)N)NC1=O`, for which the IC50 came out at 6080 nM.

`NC(N)=NCCC[C@H](N)C(=O)NCC(=O)N[C@@H](CC(=O)O)C(=O)N[C@@H](Cc1ccccc1)C(=O)O` (H-RGDF-OH) yielded an IC50 of 43000 nM.

On to `CC[C@H](C)[C@@H]1NC(=O)CSC[C@@H](C(=O)O)NC(=O)[C@H](CC(=O)O)NC(=O)CNC(=O)[C@H](CCCN=C(N)N)NC1=O`, for which the IC50 stood at 270 nM.

`CC(C)C[C@H](NC(=O)[C@H](CC(=O)O)NC(=O)CNC(=O)[C@@H](N)CCCNC(=N)N)C(=O)O` (H-RGDL-OH) gave an IC50 above 2000 nM.

The molecule `N=C(N)NCCC[C@H](N)C(=O)NCC(=O)N[C@@H](CC(=O)O)C(=O)N[C@@H](Cc1ccc(O)cc1)C(=O)O` (H-RGDY-OH) registered an IC50 of 94000 nM.
